Laboratory results published in ChEMBL document CHEMBL1132178, “5-Amino-1-(chloromethyl)-1,2-dihydro-3H-benz[e]indoles: relationships between structure and cytotoxicity for analogues bearing different DNA minor groove binding subunits” (J Med Chem, 1999).

Experiments:
EMT6 = test: Tested for growth inhibition against EMT6 tumor cell line(murine mammary carcinoma).; assay type: functional, cell-based, Mus musculus
Summary of the method: (§1)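 Log-phase cultures seeded in 96-well plates (200 AA8, 300 UV4 or 50 EMT6 cells/well), drug added after 24 h. Aerobic 4 h exposure at 37 °C under 5% CO2, then washed and regrown 4 days. Cell density read by sulforhodamine B staining. IC50 is the concentration giving 50% growth inhibition versus same-plate controls; mean of 2–5 determinations ± SEM.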

SK-OV-3 = test: Tested for growth inhibition against SKOV3 tumor cell line(human ovarian).; assay type: functional, cell-based
Summary of the method: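 Log-phase cultures of 600 SKOV3 cells/well in 96-well plates, drug added after 24 h. Aerobic 4 h exposure at 37 °C under 5% CO2, then washed and regrown 5 days. Growth read by sulforhodamine B staining. IC50 is the concentration giving 50% inhibition relative to same-plate controls; average of 2–5 determinations ± SEM.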

UV4 = test: The compound was tested for growth inhibition against UV4 tumor cell line(chinese hamster ovary).; assay type: functional, cell-based, Cricetulus griseus; summary of the method: as §1
CHO-AA8 = test: Tested for growth inhibition against AA8 tumor cell line(chinese hamster ovary).; assay type: functional, cell-based, Cricetulus griseus; summary of the method: as §1

IC50 (SK-OV-3; Homo sapiens, SK-OV-3) [nM]	SMILES	IC50 (EMT6; Mus musculus, EMT6) [nM]	IC50 (UV4; Cricetulus griseus, UV4) [nM]	IC50 (CHO-AA8; Cricetulus griseus, CHO-AA8) [nM]	IC50 (EMT6; emt6) [nM]	IC50 (SK-OV-3; sk-ov-3) [nM]	IC50 (UV4; uv4) [nM]	IC50 (CHO-AA8; cho-aa8) [nM]
1.5	CC(=O)Nc1cccc(/C=C/C(=O)N2CC(CCl)c3c2cc(N)c2ccccc32)c1 (stereo unspecified)	0.86	1.5	2.7				
0.48	COc1ccc2[nH]c(/C=C/C(=O)N3CC(CCl)c4c3cc(N)c3ccccc43)cc2c1 (stereo unspecified)	0.23	0.22	0.28				
1.9	CN(C)CCOc1ccc(/C=C/C(=O)N2CC(CCl)c3c2cc(N)c2ccccc32)cc1 (stereo unspecified)	0.63	0.56	1.5				
13	CC(=O)Nc1cc(/C=C/C(=O)N2CC(CCl)c3c2cc(N)c2ccccc32)n(C)n1 (stereo unspecified)	4.9	5.4	10.7				
	COc1cc2cc(C(=O)N3CC(CCl)c4c3cc(N)c3ccccc43)[nH]c2c(OC)c1OC (single isomer, unassigned; (+))				0.13	0.54	0.14	0.21
3.5	Nc1cc2c(c3ccccc13)C(CCl)CN2C(=O)c1cc2cc(NC(=O)c3cc4ccccc4o3)ccc2[nH]1 (stereo unspecified)	1.3	1.5	2				
	COc1cc2cc(C(=O)N3CC(CCl)c4c3cc(N)c3ccccc43)[nH]c2c(OC)c1OC (single isomer, unassigned; (-))				7	7.9	2.7	14
49	CC(=O)Nc1cc(C(=O)Nc2cc(C(=O)N3CC(CCl)c4c3cc(N)c3ccccc43)nn2C)nn1C (stereo unspecified)	212	253	374				
2.7	CC(=O)Nc1ccc(/C=C/C(=O)N2CC(CCl)c3c2cc(N)c2ccccc32)cc1 (stereo unspecified)	1.2	1.4	2.6				
5.3	COc1cc2cc(C(=O)N3CC(CCl)c4c3cc(N)c3ccccc43)[nH]c2cc1OCCN(C)C (stereo unspecified)	2	2.1	3.6				
4.2	COc1cc(OCCN(C)C)c2[nH]c(C(=O)N3CC(CCl)c4c3cc(N)c3ccccc43)cc2c1 (stereo unspecified)	1.9	1.9	3.7				

SMILES	IC50 (SK-OV-3; Homo sapiens, SK-OV-3) [nM]	IC50 (EMT6; Mus musculus, EMT6) [nM]	IC50 (UV4; Cricetulus griseus, UV4) [nM]	IC50 (CHO-AA8; Cricetulus griseus, CHO-AA8) [nM]	IC50 (EMT6; emt6) [nM]	IC50 (SK-OV-3; sk-ov-3) [nM]	IC50 (UV4; uv4) [nM]	IC50 (CHO-AA8; cho-aa8) [nM]
COc1cc2cc(C(=O)N3CC(COS(C)(=O)=O)c4c3cc(N)c3ccccc43)[nH]c2c(OC)c1OC (stereo unspecified)	1.2	0.4	0.46	0.48				
CC(=O)Nc1ccc2[nH]c(C(=O)N3CC(CCl)c4c3cc(N)c3ccccc43)cc2c1 (stereo unspecified)	17.3	5.2	7.6	12.5				
COc1cccc(/C=C/C(=O)N2CC(CCl)c3c2cc(N)c2ccccc32)c1 (stereo unspecified)	0.68	0.63	0.42	0.37				
CCCC(=O)Nc1cc(/C=C/C(=O)N2CC(CCl)c3c2cc(N)c2ccccc32)n(C)c1 (stereo unspecified)	22	5.9	16	31				
Nc1ccc2[nH]c(C(=O)N3CC(CCl)c4c3cc(N)c3ccccc43)cc2c1 (stereo unspecified)	3	0.83	1.1	2.5				
CN(C)CCOc1ccc2[nH]c(C(=O)N3CC(CCl)c4c3cc(N)c3ccccc43)cc2c1 (stereo unspecified)	7	1.3	1.7	4.1				
COc1ccc2[nH]c(C(=O)N3CC(CCl)c4c3cc(N)c3ccccc43)cc2c1 (stereo unspecified)	1.86	0.98	0.84	1.3				
COc1ccc(/C=C/C(=O)N2CC(CCl)c3c2cc(N)c2ccccc32)cc1 (stereo unspecified)	0.24	0.089	0.058	0.09				
